Assay results taken from ChEMBL document CHEMBL1136055, “3-Heteroaryl-2-pyridones: benzodiazepine site ligands with functional delectivity for alpha 2/alpha 3-subtypes of human GABA(A) receptor-ion channels” (J Med Chem, 2002).

Legend:
[1] = target: GABA-A receptor; alpha-3/beta-3/gamma-2 (Homo sapiens) (UniProt P18507+P28472+P34903); experiment: Modulatory effect on coapplication with GABA at human Gamma-aminobutyric acid A receptor alpha-3-beta-3-gamma-2 in Xenopus oocytes.; assay type: cell-based; details: Oocyte
Summary of the method: (§1)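 Two-electrode voltage clamp of Xenopus oocytes transiently expressing human α1, α2 or α3 β3γ2S receptors. Test compound is co-applied with GABA at its EC20 (GABA range 4-30 µM). Result is the % change in GABA current, mean (SEM), n = 3-7, at the stated test compound concentration (µM).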

[2] = target: T1, GABA-A receptor; alpha-3/beta-3/gamma-2 (Homo sapiens, UniProt P18507+P28472+P34903); experiment: Binding affinity by displacement of [3H]Ro-151788 from recombinant human gamma-aminobutyric-acid A receptor alpha3,beta3,gamma2 stably expressed in L cells; assay type: cell-based
T1 sequence (P18507 whole entry): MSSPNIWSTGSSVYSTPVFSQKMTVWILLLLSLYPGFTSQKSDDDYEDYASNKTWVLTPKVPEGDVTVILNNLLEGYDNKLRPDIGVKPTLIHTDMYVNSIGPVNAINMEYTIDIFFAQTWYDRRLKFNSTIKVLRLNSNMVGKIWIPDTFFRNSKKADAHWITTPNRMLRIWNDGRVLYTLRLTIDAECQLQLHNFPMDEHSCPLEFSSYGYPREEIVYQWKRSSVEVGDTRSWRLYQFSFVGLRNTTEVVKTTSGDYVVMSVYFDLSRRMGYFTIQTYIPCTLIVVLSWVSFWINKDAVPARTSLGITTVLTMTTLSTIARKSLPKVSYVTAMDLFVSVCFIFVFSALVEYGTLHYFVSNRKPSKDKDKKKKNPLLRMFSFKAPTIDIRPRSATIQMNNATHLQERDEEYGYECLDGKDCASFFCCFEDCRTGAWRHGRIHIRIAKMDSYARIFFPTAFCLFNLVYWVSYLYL
T1 sequence (P28472 whole entry): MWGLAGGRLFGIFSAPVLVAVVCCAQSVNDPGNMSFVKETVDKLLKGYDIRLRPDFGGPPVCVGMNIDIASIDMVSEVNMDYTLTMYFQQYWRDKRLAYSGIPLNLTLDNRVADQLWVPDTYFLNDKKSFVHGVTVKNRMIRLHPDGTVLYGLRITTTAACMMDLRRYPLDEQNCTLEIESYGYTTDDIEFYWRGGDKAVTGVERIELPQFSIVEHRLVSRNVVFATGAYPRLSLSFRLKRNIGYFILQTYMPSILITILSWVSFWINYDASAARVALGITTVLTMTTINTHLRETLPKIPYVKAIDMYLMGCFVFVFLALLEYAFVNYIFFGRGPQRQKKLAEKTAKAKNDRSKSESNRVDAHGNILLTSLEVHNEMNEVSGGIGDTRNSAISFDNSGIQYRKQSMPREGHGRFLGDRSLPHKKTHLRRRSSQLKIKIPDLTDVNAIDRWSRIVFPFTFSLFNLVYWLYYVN
T1 sequence (P34903 whole entry): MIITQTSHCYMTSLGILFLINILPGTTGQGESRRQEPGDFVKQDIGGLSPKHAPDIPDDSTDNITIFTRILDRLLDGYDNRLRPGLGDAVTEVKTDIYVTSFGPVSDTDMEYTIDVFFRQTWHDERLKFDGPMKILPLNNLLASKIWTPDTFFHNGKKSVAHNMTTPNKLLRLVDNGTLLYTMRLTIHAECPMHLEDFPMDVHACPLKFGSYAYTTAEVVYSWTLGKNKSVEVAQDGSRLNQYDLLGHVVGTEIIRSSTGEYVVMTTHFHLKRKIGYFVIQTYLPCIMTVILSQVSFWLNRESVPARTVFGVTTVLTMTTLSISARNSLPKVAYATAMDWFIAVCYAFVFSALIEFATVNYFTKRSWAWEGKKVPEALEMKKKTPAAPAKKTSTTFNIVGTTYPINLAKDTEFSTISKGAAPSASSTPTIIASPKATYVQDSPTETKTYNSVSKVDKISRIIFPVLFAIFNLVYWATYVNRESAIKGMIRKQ
Summary of the method: (§2)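 Competition binding against [3H]Ro15-1788 on cloned human α1/α2/α3/α5 β3γ2S receptors stably expressed in L(tk-) cells. Six to eight test concentrations spaced in half-log steps. Ki given as mean (SEM), n = 3-5, reported to two significant figures.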

[3] = target: GABA-A receptor; alpha-2/beta-3/gamma-2 (Homo sapiens) (UniProt P18507+P28472+P47869); experiment: Modulatory effect on coapplication with GABA at human Gamma-aminobutyric acid A receptor alpha-2-beta-3-gamma-2 expressed inXenopus oocytes; assay type: cell-based; details: Oocyte; summary of the method: as §1
[4] = target: T2, GABA-A receptor; alpha-2/beta-3/gamma-2 (Homo sapiens, UniProt P18507+P28472+P47869); experiment: Displacement of [3H]Ro-151788 from human Gamma-aminobutyric acid A receptor alpha-2-beta-3-gamma-2 stably expressed in L(tk-) cells; assay type: cell-based; summary of the method: as §2
T2 sequence (P18507 whole entry): T1 sequence (P18507 whole entry)
T2 sequence (P28472 whole entry): T1 sequence (P28472 whole entry)
T2 sequence (P47869 whole entry): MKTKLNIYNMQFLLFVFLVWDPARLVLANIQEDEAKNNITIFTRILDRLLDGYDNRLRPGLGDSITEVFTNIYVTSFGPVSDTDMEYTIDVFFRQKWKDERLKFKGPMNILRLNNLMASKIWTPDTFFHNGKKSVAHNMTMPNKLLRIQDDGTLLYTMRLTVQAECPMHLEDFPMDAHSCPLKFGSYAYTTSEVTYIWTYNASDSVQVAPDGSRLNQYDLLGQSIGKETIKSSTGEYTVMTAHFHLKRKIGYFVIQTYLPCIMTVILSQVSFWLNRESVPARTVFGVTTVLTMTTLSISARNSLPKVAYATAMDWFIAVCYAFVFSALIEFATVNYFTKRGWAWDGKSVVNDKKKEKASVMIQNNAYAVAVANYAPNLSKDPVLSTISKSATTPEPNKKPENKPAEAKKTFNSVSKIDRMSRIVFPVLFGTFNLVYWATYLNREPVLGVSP

[5] = target: T3, GABA-A receptor; alpha-5/beta-3/gamma-2 (Homo sapiens, UniProt P18507+P28472+P31644); experiment: Displacement of [3H]Ro-151788 from human GABA-A receptor alpha-5-beta-3-gamma-2 subunits expressed in L(tk-) cells (<50% inhibition at 2 uM); assay type: cell-based
T3 sequence (P18507 whole entry): T1 sequence (P18507 whole entry)
T3 sequence (P28472 whole entry): T1 sequence (P28472 whole entry)
T3 sequence (P31644 whole entry): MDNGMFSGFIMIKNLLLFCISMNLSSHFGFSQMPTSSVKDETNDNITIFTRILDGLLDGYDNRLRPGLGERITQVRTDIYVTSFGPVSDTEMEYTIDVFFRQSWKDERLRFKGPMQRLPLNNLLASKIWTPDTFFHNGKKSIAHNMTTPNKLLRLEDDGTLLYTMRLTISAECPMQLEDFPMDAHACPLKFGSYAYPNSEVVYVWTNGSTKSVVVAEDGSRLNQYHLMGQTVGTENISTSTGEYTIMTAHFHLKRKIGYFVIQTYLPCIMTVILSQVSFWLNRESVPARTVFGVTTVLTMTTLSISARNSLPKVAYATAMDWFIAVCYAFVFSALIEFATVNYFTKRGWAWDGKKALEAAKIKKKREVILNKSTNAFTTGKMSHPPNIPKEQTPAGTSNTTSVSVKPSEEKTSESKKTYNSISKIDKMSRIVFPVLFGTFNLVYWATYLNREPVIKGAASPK

[6] = target: T4, GABA-A receptor; alpha-1/beta-3/gamma-2 (Homo sapiens) (UniProt P14867+P18507+P28472); experiment: Modulatory effect on coapplication with GABA at human Gamma-aminobutyric acid A receptor alpha-1-beta-3-gamma-2 in Xenopus oocyte.; summary of the method: as §1
[7] = target: T3, GABA-A receptor; alpha-5/beta-3/gamma-2; experiment: Inhibition of [3H]Ro-151788 binding to human GABA A receptor (alpha-5-beta-3-gamma-2) stably expressed in L(tk-) cells.; assay type: cell-based; summary of the method: as §2
[8] = target: T5, GABA-A receptor; alpha-1/beta-3/gamma-2 (Homo sapiens, UniProt P14867+P18507+P28472); experiment: Displacement of [3H]Ro-151788 from human GABA-A receptor alpha-1-beta-3-gamma-2 subunits expressed in L(tk-) cells; assay type: cell-based; summary of the method: as §2
T5 sequence (P14867 whole entry): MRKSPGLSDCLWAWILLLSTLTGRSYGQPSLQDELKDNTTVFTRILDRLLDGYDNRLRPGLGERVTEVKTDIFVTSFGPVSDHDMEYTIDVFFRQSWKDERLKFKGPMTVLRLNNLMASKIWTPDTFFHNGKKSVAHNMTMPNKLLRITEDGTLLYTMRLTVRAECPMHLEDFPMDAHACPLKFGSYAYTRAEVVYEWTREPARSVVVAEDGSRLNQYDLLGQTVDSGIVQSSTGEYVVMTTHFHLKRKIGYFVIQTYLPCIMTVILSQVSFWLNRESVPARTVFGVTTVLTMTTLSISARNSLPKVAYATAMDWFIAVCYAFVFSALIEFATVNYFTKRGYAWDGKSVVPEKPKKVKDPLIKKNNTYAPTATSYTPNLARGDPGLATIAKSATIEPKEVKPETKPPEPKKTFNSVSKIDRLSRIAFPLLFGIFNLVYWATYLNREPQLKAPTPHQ
T5 sequence (P18507 whole entry): T1 sequence (P18507 whole entry)
T5 sequence (P28472 whole entry): T1 sequence (P28472 whole entry)

[9] = target: T4, GABA-A receptor; alpha-1/beta-3/gamma-2 (Homo sapiens); experiment: Modulatory effect on coapplication with GABA at human Gamma-aminobutyric acid A receptor alpha-1-beta-3-gamma-2 expressed in Xenopus oocytes; assay type: cell-based; details: Oocyte; summary of the method: as §1
[10] = target: T5, GABA-A receptor; alpha-1/beta-3/gamma-2; experiment: Inhibition of [3H]Ro-151788 binding to human GABA A receptor (alpha-1-beta-3-gamma-2) stably expressed in L(tk-) cells.; assay type: cell-based
[11] = target: T3, GABA-A receptor; alpha-5/beta-3/gamma-2; experiment: Displacement of [3H]Ro-151788 from human GABA-A receptor alpha-5-beta-3-gamma-2 subunits expressed in L(tk-) cells; assay type: cell-based; summary of the method: as §2
[12] = target: T2, GABA-A receptor; alpha-2/beta-3/gamma-2; experiment: Displacement of [3H]Ro-151788 from human GABA-A receptor alpha-2-beta-3-gamma-2 subunits expressed in L(tk-) cells; assay type: cell-based; summary of the method: as §2
[13] = target: T5, GABA-A receptor; alpha-1/beta-3/gamma-2; experiment: Displacement of [3H]Ro-151788 from human GABA-A receptor alpha-1-beta-3-gamma-2 subunits expressed in L(tk-) cells (<50% inhibition at 10 uM); assay type: cell-based
[14] = target: T2, GABA-A receptor; alpha-2/beta-3/gamma-2; experiment: Displacement of [3H]Ro-151788 from human GABA-A receptor alpha-2-beta-3-gamma-2 subunits expressed in L(tk-) cells (<50% inhibition at 2 uM); assay type: cell-based
[15] = target: T5, GABA-A receptor; alpha-1/beta-3/gamma-2; experiment: Displacement of [3H]Ro-151788 from human GABA-A receptor alpha-1-beta-3-gamma-2 subunits expressed in L(tk-) cells (<50% inhibition at 3 uM); assay type: cell-based
[16] = target: T5, GABA-A receptor; alpha-1/beta-3/gamma-2; experiment: Displacement of [3H]Ro-151788 from human GABA-A receptor alpha-1-beta-3-gamma-2 subunits expressed in L(tk-) cells (<50% inhibition at 100 uM); assay type: cell-based

Compound | percent modulation of GABA EC20 response [1] [%] | Ki [2] [nM] | percent modulation of GABA EC20 response [3] [%] | Ki [4] [nM] | percent modulation of GABA EC20 response [6] [%] | Ki [7] [nM] | Ki [8] [nM] | Ki [11] [nM] | also measured
COc1ccc(-c2cc(C#N)c(=O)n(C)c2-c2ccc(N(C)C)cc2)cc1 | 8 | 860 | -16 | 1800 | 7 |  |  |  | Ki [5]: > 667 nM
COC(=O)c1cc(-c2ccc(OC)cc2)c(-c2ccccc2)n(C)c1=O |  | 210 |  | 340 |  | 393 | 625 |  | 
COc1ccc(-c2cc(-c3cccs3)c(=O)n(C)c2-c2ccncc2)cc1 | 36 | 15 | 15 | 23 |  | 350 |  |  | EC20 [9]: 9%; Ki [10]: 30 nM
Cc1csc(-c2cc(-c3ccncc3)c(-c3ccncc3)n(C)c2=O)n1 | -4 | 6.7 |  |  | -23 |  | 24 | 270 | Ki [12]: 20 nM
COC(=O)c1cc(-c2ccc(OC)cc2)c(-c2ccc(N(C)C)cc2)n(C)c1=O | 132 | 250 | 81 | 600 | 181 | > 667 |  |  | Ki [13]: > 3000 nM
COc1ccc(-c2cc(-c3nc(C)no3)c(=O)n(C)c2-c2ccncc2)cc1 |  | > 1000 |  |  |  |  |  | > 667 | Ki [14]: > 667 nM; Ki [15]: > 1000 nM
COC(=O)c1cc(-c2ccc(OC)cc2)c(-c2cccnc2)n(C)c1=O |  | 73 |  | 76 |  | > 667 | 680 |  | 
COc1ccc(-c2cc(-c3cc(C)cs3)c(=O)n(C)c2-c2ccncc2)cc1 |  | 23 |  |  |  |  |  | 340 | Ki [12]: 38 nM; Ki [10]: 41 nM
COc1ccc(-c2cc(C#N)c(O)nc2-c2ccc(N(C)C)cc2)cc1 |  | > 30000 |  | > 30000 |  | > 667 |  |  | Ki [16]: > 30000 nM
